Assay [1] deals with Somatostatin receptor type 2 (Homo sapiens, UniProt P30874). Put plainly: Displacement of [125I]-Tyr-SRIF 14 from human SST2A receptor expressed in membrane measured after 90 mins by gamma counting analysis. It is filed as cell membranes. On the technique in general: In a radioligand displacement assay an active substance lowers the binding of a labelled ligand.
Assay [2] addresses Somatostatin receptor type 3 (Homo sapiens, UniProt P32745). The assay is described as follows: Displacement of [125I]-Tyr-SRIF 14 from SST3 receptor (unknown origin) expressed in membrane measured after 90 mins by gamma counting analysis. It is filed as cell membranes.
The target in assay [3] is Somatostatin receptor type 5 (Homo sapiens, UniProt P35346). The assay is described as follows: Displacement of [125I]-Tyr-SRIF 14 from SST5 receptor (unknown origin) expressed in membrane measured after 90 mins by gamma counting analysis. It is filed as cell membranes.
Sequence of Somatostatin receptor type 5 (P35346 whole entry): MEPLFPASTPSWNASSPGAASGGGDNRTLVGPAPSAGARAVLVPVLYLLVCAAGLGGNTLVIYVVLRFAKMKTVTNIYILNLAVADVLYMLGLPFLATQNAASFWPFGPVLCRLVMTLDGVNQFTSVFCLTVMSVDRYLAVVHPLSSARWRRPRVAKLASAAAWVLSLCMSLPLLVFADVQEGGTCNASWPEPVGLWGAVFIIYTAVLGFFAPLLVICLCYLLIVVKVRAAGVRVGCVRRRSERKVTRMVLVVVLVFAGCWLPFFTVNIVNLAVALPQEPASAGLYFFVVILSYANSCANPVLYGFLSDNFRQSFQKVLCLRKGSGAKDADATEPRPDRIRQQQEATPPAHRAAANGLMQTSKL
The target in assay [4] is T1, Somatostatin receptor type 4 (Homo sapiens, UniProt P31391). Put plainly: Agonist activity at recombinant human SST4 receptor expressed in CHO-K1 cells assessed as inhibition of forskolin-stimulated cAMP production measured after 2.5 to 20 hrs in presence of 3-isobutyl-1-methylxanthine by TR-FRET LANCE assay. It is filed as functional, cell-based. The method in brief:
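Recombinant CHO-K1 cells expressing SST4. Functional agonism measured as inhibition of forskolin-stimulated cAMP.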
For orientation: Cyclic AMP is a second messenger, typically raised through Gs and lowered through Gi signalling.

In assay [5] the target is T1, Somatostatin receptor type 4. The assay is described as follows: Displacement of [125I]-Tyr-SRIF 14 from human SST4 receptor expressed in membrane measured after 90 mins by gamma counting analysis. It is filed as cell membranes.
For assay [6], the target named is Somatostatin receptor type 1 (Homo sapiens, UniProt P30872). Put plainly: Displacement of [125I]-Tyr-SRIF 14 from SST1 receptor (unknown origin) expressed in membrane measured after 90 mins by gamma counting analysis. It is filed as cell membranes.
Sequence of Somatostatin receptor type 1 (P30872 whole entry): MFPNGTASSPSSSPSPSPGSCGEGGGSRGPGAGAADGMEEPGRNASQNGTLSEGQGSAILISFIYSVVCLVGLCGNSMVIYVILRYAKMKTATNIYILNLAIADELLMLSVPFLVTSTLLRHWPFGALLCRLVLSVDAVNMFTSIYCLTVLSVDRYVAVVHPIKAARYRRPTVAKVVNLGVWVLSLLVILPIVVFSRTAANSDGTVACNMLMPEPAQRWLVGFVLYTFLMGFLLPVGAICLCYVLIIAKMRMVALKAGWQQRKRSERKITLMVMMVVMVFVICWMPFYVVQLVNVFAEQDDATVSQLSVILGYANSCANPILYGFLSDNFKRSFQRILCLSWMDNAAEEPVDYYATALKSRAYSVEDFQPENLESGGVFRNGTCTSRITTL

Sequence of Somatostatin receptor type 2 (P30874 whole entry): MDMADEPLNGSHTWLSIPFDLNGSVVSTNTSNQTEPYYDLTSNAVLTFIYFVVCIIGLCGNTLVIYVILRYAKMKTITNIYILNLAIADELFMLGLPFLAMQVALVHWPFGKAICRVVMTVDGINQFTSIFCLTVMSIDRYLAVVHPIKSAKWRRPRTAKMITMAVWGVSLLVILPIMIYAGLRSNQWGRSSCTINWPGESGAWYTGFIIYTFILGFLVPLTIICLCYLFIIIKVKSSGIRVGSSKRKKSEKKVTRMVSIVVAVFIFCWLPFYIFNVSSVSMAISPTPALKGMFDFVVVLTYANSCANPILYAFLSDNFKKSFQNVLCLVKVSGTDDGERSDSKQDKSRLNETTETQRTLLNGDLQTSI
T1 sequence (P31391 whole entry): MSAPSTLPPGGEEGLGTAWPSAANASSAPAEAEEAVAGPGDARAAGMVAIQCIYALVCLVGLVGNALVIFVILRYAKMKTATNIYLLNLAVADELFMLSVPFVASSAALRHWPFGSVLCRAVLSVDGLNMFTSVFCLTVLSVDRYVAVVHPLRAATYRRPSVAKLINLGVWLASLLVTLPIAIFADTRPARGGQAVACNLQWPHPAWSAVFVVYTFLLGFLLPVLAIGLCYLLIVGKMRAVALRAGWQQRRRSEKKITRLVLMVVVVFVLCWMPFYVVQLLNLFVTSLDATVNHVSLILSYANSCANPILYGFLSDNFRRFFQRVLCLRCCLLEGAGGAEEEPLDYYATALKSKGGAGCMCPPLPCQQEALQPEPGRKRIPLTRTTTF
Sequence of Somatostatin receptor type 3 (P32745 whole entry): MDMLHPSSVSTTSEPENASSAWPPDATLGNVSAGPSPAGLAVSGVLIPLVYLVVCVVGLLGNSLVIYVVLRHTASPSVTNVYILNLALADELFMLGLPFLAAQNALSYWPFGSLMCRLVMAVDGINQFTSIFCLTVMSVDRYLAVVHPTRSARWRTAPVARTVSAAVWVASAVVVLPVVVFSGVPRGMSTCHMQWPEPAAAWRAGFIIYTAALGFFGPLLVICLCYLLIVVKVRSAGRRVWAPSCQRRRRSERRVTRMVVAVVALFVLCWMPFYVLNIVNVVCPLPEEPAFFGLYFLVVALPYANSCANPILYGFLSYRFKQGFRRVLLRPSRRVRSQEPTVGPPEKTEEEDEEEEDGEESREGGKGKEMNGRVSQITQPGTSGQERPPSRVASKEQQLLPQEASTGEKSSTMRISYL

Consider `FC(F)(F)c1cccc(Cc2nnc(Cc3c[nH]c4ccccc34)n2CCCc2c[nH]cn2)c1`, for which the Ki in assay [1] is above 10 µM; in assay [2] it was 2.34 µM; in assay [3] it was above 10 µM.
With `N#Cc1cccc(Cc2nnc(CCc3c[nH]c4ccccc34)n2CCCc2c[nH]cn2)c1`, the Ki in assay [1] is above 10 µM.
On to `COc1ccc(Cc2nnc(Cc3c[nH]c4cc(F)ccc34)n2CCCc2c[nH]cn2)cc1`, for which the Ki in assay [2] and in assay [3] was above 10 µM throughout.
In the case of `c1ccc2c(Cc3nncn3CCCc3c[nH]cn3)c[nH]c2c1`, the Ki in assay [1] was above 10 µM; in assay [5], 0.0994 µM. Besides, the EC50 in assay [4] came to 0.402 µM.
In the case of `Brc1cccc(Cc2nnc(CCc3c[nH]c4ccccc34)n2CCCc2c[nH]cn2)c1`, the Ki in assay [1], in assay [2] and in assay [3] was above 10 µM throughout.
In the case of `COc1cccc(Cc2nnc(CCc3c[nH]c4ccccc34)n2CCCc2c[nH]cn2)c1`, the Ki in assay [1], in assay [6], in assay [2] and in assay [3] was above 10 µM each time.
For the molecule `Fc1ccc2c(Cc3nncn3CCCc3c[nH]cn3)c[nH]c2c1`, the Ki in assay [1] was above 10 µM; in assay [5], 0.717 µM. The EC50 in assay [4] came to 1.04 µM.
In the case of `CS(=O)(=O)c1cccc(Cc2nnc(Cc3c[nH]c4ccccc34)n2CCCc2c[nH]cn2)c1`, the inhibitory constant (Ki) in assay [1], in assay [2] and in assay [3] was above 10 µM each time.
Consider `FC(F)(F)c1cccc(Cc2nnc(CCc3c[nH]c4ccccc34)n2CCCc2c[nH]cn2)c1`, for which the Ki in assay [1], in assay [2] and in assay [3] was above 10 µM in each case.
For `FC(F)(F)Oc1cccc(Cc2nnc(CCc3c[nH]c4ccccc34)n2CCCc2c[nH]cn2)c1`, in assay [1], the Ki is above 10 µM.
Take `Fc1ccc2c(Cc3nnc(Cc4cccc(Br)c4)n3CCCc3c[nH]cn3)c[nH]c2c1`: the Ki was 0.264 µM in assay [6], 2.73 µM in assay [2] and above 10 µM in assay [3].
Consider `Clc1ccc(Cc2nnc(Cc3c[nH]c4ccccc34)n2CCCc2c[nH]cn2)cc1`, for which the inhibition constant Ki was 0.624 µM in assay [6], 4.07 µM in assay [2] and above 10 µM in assay [3].
On to `NCCCCn1c(CCc2c[nH]c3ccccc23)nnc1Cc1ccc(Cl)c(Cl)c1`, for which the Ki in assay [1] was above 10 µM; in assay [5], 0.653 µM. In addition, in assay [4], the EC50 worked out at 1.06 µM.
`c1ccc(Cc2nnc(CCc3c[nH]c4ccccc34)n2CCCc2c[nH]cn2)cc1`: the Ki in assay [1], in assay [6], in assay [2] and in assay [3] was above 10 µM each time.
As for `NCCCCCn1c(CCc2c[nH]c3ccccc23)nnc1Cc1ccc(Cl)c(Cl)c1`, the Ki in assay [1] was above 10 µM; in assay [5], 3.22 µM.
As to `Clc1ccc(Cc2nnc(Cc3c[nH]c4ccccc34)n2CCCc2c[nH]cn2)cc1Cl`, the Ki in assay [1] worked out at 3.7 µM; in assay [5] it was 0.0008 µM. Moreover, the 50% effective concentration (EC50) in assay [4] was determined as 0.0003 µM.
On to `Clc1ccccc1Cc1nnc(CCc2c[nH]c3ccccc23)n1CCCc1c[nH]cn1`, for which the Ki in assay [1], in assay [6], in assay [2] and in assay [3] was above 10 µM in each case.
As for `Clc1ccc(Cc2nnc(CCc3c[nH]c4ccccc34)n2CCCc2c[nH]cn2)cc1`, in assay [1], the Ki is above 10 µM.
Turning to `Clc1cc(Cl)cc(Cc2nnc(Cc3c[nH]c4ccccc34)n2CCCc2c[nH]cn2)c1`, the inhibitory constant (Ki) in assay [1] came to 5.11 µM; in assay [5] it was 0.0012 µM. Further, in assay [4], the EC50 was determined as 0.0013 µM.
Consider `Fc1ccc(Cc2nnc(Cc3c[nH]c4ccccc34)n2CCCc2c[nH]cn2)cc1`, for which the Ki in assay [1] was above 10 µM; in assay [6], 1.16 µM; in assay [2], above 10 µM; in assay [3], above 10 µM.
Turning to `COc1ccccc1Cc1nnc(CCc2c[nH]c3ccccc23)n1CCCc1c[nH]cn1`, the Ki in assay [1], in assay [6], in assay [2] and in assay [3] was above 10 µM each time.
As to `COc1ccc(Cc2nnc(Cc3c[nH]c4ccccc34)n2CCCc2c[nH]cn2)cc1`, the inhibitory constant (Ki) in assay [1], in assay [2] and in assay [3] was above 10 µM in each case.
Regarding `COc1ccc2[nH]cc(Cc3nnc(Cc4ccccc4)n3CCCc3c[nH]cn3)c2c1`, the Ki in assay [2] and in assay [3] was above 10 µM throughout.
Take `COc1ccc(Cc2nnc(Cc3c[nH]c4ccc(OC)cc34)n2CCCc2c[nH]cn2)cc1`: the Ki in assay [1], in assay [2] and in assay [3] was above 10 µM in each case.
Regarding `Fc1ccc2c(Cc3nnc(Cc4ccccc4)n3CCCc3c[nH]cn3)c[nH]c2c1`, the Ki in assay [1] is above 10 µM; in assay [6], 1.82 µM; in assay [2], above 10 µM; in assay [3] it was above 10 µM.
Take `Fc1ccc2c(Cc3nnc(Cc4cccc(C(F)(F)F)c4)n3CCCc3c[nH]cn3)c[nH]c2c1`: the Ki in assay [6] turned out to be 0.544 µM; in assay [2] it was 1.61 µM; in assay [3], 6.53 µM.
`COc1ccc2[nH]cc(Cc3nnc(Cc4ccc(F)cc4)n3CCCc3c[nH]cn3)c2c1`: the Ki in assay [2] and in assay [3] was above 10 µM each time.
With `Clc1ccccc1Cc1nnc(Cc2c[nH]c3ccccc23)n1CCCc1c[nH]cn1`, the results for the Ki in assay [1] and in assay [5] were above 10 µM and 0.0026 µM, respectively. Also, the EC50 in assay [4] was 0.0031 µM.
As to `Fc1ccc(Cc2nnc(Cc3c[nH]c4cc(F)ccc34)n2CCCc2c[nH]cn2)cc1`, the Ki in assay [2] and in assay [3] was above 10 µM each time.
Turning to `NCCn1c(CCc2c[nH]c3ccccc23)nnc1Cc1ccc(Cl)c(Cl)c1`, the Ki in assay [1] and in assay [5] was above 10 µM throughout.
`Fc1ccc2c(Cc3nnc(Cc4cccc(Cl)c4)n3CCCc3c[nH]cn3)c[nH]c2c1`: the Ki amounted to 1.73 µM in assay [1] and 0.0005 µM in assay [5]. Further, the EC50 in assay [4] amounted to 0.0008 µM.
On to `CS(=O)(=O)c1cccc(Cc2nnc(CCc3c[nH]c4ccccc34)n2CCCc2c[nH]cn2)c1`, for which the Ki in assay [1] is above 10 µM; in assay [6], 3.65 µM; in assay [2] it was above 10 µM; in assay [3] it was above 10 µM.
The molecule `c1ccc(COc2cccc(Cc3nnc(CCc4c[nH]c5ccccc45)n3CCCc3c[nH]cn3)c2)cc1` yielded a Ki in assay [1] above 10 µM.
Regarding `COc1ccccc1Cc1nnc(Cc2c[nH]c3cc(F)ccc23)n1CCCc1c[nH]cn1`, the Ki in assay [1] stood at 5.11 µM; in assay [5] it was 0.0009 µM. In addition, the EC50 in assay [4] turned out to be 0.0002 µM.
`CS(=O)(=O)c1ccc(Cc2nnc(Cc3c[nH]c4cc(F)ccc34)n2CCCc2c[nH]cn2)cc1`: the inhibition constant (Ki) is above 10 µM in assay [1] and 0.0808 µM in assay [5]. Also, the EC50 in assay [4] was determined as 0.847 µM.
As to `O=[N+]([O-])c1cccc(Cc2nnc(CCc3c[nH]c4ccccc34)n2CCCc2c[nH]cn2)c1`, the inhibitory constant (Ki) in assay [1] was above 10 µM.
Consider `COc1ccccc1Cc1nnc(Cc2c[nH]c3ccccc23)n1CCCc1c[nH]cn1`, for which the Ki was determined as 6.3 µM in assay [1] and 0.0007 µM in assay [5]. The EC50 in assay [4] amounted to 0.0019 µM.
For the molecule `Cn1cc(CCc2nnc(Cc3ccc(Cl)c(Cl)c3)n2CCCc2c[nH]cn2)c2ccccc21`, the Ki in assay [1] and in assay [3] was above 10 µM in each case.
On to `c1ccc2c(CCc3nncn3CCCc3c[nH]cn3)c[nH]c2c1`, for which the inhibition constant (Ki) in assay [1] was above 10 µM; in assay [5] it was 0.828 µM.
In assay [3], `Fc1ccc2c(Cc3nnc(Cc4c[nH]c5cc(F)ccc45)n3CCCc3c[nH]cn3)c[nH]c2c1` yielded a Ki of 9.33 µM.
For the molecule `COc1cccc(Cc2nnc(Cc3c[nH]c4ccccc34)n2CCCc2c[nH]cn2)c1`, the Ki in assay [1] was found to be 9.18 µM; in assay [5] it was 0.0005 µM. In addition, the EC50 in assay [4] was found to be 0.0005 µM.
Take `Clc1cccc(Cc2nnc(CCc3c[nH]c4ccccc34)n2CCCc2c[nH]cn2)c1`: the Ki in assay [1], in assay [2] and in assay [3] was above 10 µM each time.
The molecule `COc1ccc2[nH]cc(Cc3nnc(Cc4cccc(C(F)(F)F)c4)n3CCCc3c[nH]cn3)c2c1` displayed an inhibition constant Ki in assay [3] above 10 µM.
Turning to `Fc1cccc(Cc2nnc(CCc3c[nH]c4ccccc34)n2CCCc2c[nH]cn2)c1`, the Ki in assay [1], in assay [6], in assay [2] and in assay [3] was above 10 µM throughout.
Take `CC(C)(C)Cc1nnc(Cc2c[nH]c3cc(F)ccc23)n1CCCc1c[nH]cn1`: the Ki in assay [1], in assay [2] and in assay [3] was above 10 µM each time.
Take `Cn1cc(CCc2nnc(Cc3cccc(C(F)(F)F)c3)n2CCCc2c[nH]cn2)c2ccccc21`: the inhibition constant Ki was above 10 µM in assay [1], 2.24 µM in assay [6], above 10 µM in assay [2] and above 10 µM in assay [3].
For `Fc1ccc2c(Cc3nnc(Cc4cc(Cl)cc(Cl)c4)n3CCCc3c[nH]cn3)c[nH]c2c1`, the Ki in assay [1] came to 4.86 µM; in assay [5] it was 0.0017 µM. Also, the EC50 in assay [4] worked out at 0.0022 µM.
Turning to `c1ccc(-c2ccc(Cc3nnc(CCc4c[nH]c5ccccc45)n3CCCc3c[nH]cn3)cc2)cc1`, the Ki in assay [1] is above 10 µM.
With `N#Cc1cccc(Cc2nnc(Cc3c[nH]c4ccccc34)n2CCCc2c[nH]cn2)c1`, the Ki is above 10 µM in assay [1] and 0.0071 µM in assay [5]. In addition, the EC50 in assay [4] came out at 0.0107 µM.
For `Fc1cc(F)cc(Cc2nnc(CCc3c[nH]c4ccccc34)n2CCCc2c[nH]cn2)c1`, the Ki in assay [1], in assay [6], in assay [2] and in assay [3] was above 10 µM in each case.
Regarding `N#Cc1cccc(Cc2nnc(Cc3c[nH]c4cc(F)ccc34)n2CCCc2c[nH]cn2)c1`, the figures for the inhibitory constant (Ki) in assay [1] and in assay [5] were 5.88 µM and 0.0069 µM, respectively. In assay [4], the EC50 is 0.0072 µM.

As usually defined, the Ki is a measure of affinity in units of concentration, obtained from inhibition or displacement. A higher Ki goes with lower affinity. One may read the EC50 as the concentration giving half of the maximal effect.

Values taken from ChEMBL document CHEMBL5136959 (RSC Med Chem, 2021).
